High-throughput results from PubChem.
UPR XBP1 act: adaptive UPR (XBP1) activation. AID 463104. activation, % at 20 µM. CHO-XBP1 luciferase reporter, IRE1-XBP1 UPR activation, luminescence; percent of tunicamycin response, DMSO as zero. 330,000 tested, 0.33% active;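 active = versus positive control, 20 µM dose yields 30% or more activation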;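 note: 100% = tunicamycin at 10 µg/mL and 0% = DMSO only wells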
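Assay system: IRE1-XBP1 luciferase reporter CHO line. Input: 1000 cells/well. Buffer or medium: F12 with 10% serum. Doses: 20 µM, 1% DMSO. Times: overnight seeding at 37 °C, 6 h compound treatment at 37 °C. Technique: Steady-Glo luciferase glow luminescence, 10 min after reagent addition.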
NOD2 RIPK2 PPI: blocks binding of human NOD2 to RIPK2. inhibition, % at 4.98 µM. CHO BLA complementation NOD2-RIPK2, CCF4 ratio. AID 624267. O43353. 360,000 tested, 0.38% active; in the data active = inhibition above about 21%;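 note: 0% = vehicle only and 100% = reference blocker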
Target sequence (O43353 whole entry, looked up): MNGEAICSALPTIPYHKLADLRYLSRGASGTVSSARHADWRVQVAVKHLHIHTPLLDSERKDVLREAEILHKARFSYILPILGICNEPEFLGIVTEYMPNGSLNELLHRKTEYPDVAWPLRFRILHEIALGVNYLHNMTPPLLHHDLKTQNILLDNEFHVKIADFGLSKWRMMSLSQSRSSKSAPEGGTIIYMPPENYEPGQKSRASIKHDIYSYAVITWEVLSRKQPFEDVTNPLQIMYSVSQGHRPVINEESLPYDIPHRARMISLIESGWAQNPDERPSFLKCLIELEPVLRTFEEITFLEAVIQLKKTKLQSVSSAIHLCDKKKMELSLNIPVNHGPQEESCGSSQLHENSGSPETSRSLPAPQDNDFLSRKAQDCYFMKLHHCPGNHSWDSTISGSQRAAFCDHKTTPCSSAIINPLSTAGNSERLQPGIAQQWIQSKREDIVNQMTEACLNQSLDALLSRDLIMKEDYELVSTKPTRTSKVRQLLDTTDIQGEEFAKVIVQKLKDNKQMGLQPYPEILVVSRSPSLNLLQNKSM
TLR9-MyD88 inh: blocks human TLR9 binding to MyD88. inhibition, % at 4.98 µM. 340,000 tested, 0.21% active. CHO BLA complementation TLR9-MyD88, CCF4 FRET ratio. AID 504734;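 active = inhibition above the mean over all tested compounds plus 3 SD, cut at about 21% in these data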;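 note: 0% = DMSO only wells and 100% = clavulanate BLA inhibitor control wells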
CHOP inhibitor: blocks CHOP induction under ER stress | 220,000 tested, 3.8% active | CHO-K1 CHOP-promoter luciferase, tunicamycin-induced, 15-18 h | AID 2732 | inhibition, % at 10 µM;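 active = compounds that reduced the stress-induced luciferase reporter signal by more than about 70% of percent inhibition, limit read from the data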;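 note: 0% = tunicamycin plus vehicle and 100% = wells without tunicamycin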
CHOP UPR activ: apoptotic UPR (CHOP) activation; AID 449763; activation, % at 10 µM; CHO-CHOP luciferase reporter, luminescence; percent of tunicamycin response over DMSO baseline; 330,000 tested, 0.34% active;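 active = at 10 µM dose, activation of 40% or more, normalized to positive control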;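 note: 100% = tunicamycin at 10 µg/mL and 0% = DMSO alone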
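System: CHO-CHOP luciferase reporter cell line; amount: 500 cells/well; buffer or medium: F12 medium containing 10% fetal bovine serum; incubation: 6 h compound exposure at 37 °C after overnight seeding; measured by: luciferase luminescence after 10 min with Steady-Glo reagent; evaluation: % reporter activation, DMSO baseline versus tunicamycin full activation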
TLR4 MyD88 comp: blocks binding of human TLR4 to MyD88; 200,000 tested, 0.18% active; inhibition, % at 8.4 µM; HeLa CL3-4 TLR4/MyD88 BLA complementation, FRET ratio; AID 861; in the data active = inhibition above about 25%;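 note: 0% = vehicle and 100% = reference inhibitor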
An asterisk follows results filed as active; / = not tested or not shown. The entries come from a sample that favours hits as a whole.

SMILES	UPR XBP1 act	NOD2 RIPK2 PPI	TLR9-MyD88 inh	CHOP inhibitor	CHOP UPR activ	TLR4 MyD88 comp
CCCC(=O)n1nc(-c2cccnc2)nc1NCc1ccccc1	/	-22	-2	70*	/	-7
O=C(CN1C(=O)C2CC=CCC2C1=O)Nc1ccc(Br)cc1 (stereo not drawn)	1	3	4	/	0	/
CCOCCCNC(=O)c1c(N)n(-c2ccc3c(c2)OCO3)c2nc3ccccc3nc12	0	6	-12	73*	2	/
Oc1ccc(C[C@@H]2CNC(=S)N2CCc2cc(C(F)(F)F)cc(C(F)(F)F)c2)cc1	-1	-4	8	80*	0	/
O=C(CCCN1C(=O)/C(=C/c2ccccc2)SC1=S)Nc1ccccc1O	0	-4	1	82*	-2	8
COc1ccc(Cl)cc1NC(=O)CN1C(=O)CC(C)S(=O)(=O)c2ccccc21 (stereo not drawn)	5	-3	4	26	0	-1
CCOc1ccccc1N1CCN(C2=C(NS(=O)(=O)c3cccs3)C(=O)c3ccccc3C2=O)CC1	-3	2	-11	71*	2	12
COC(=O)C(C(=O)OC)c1ccccc1NC(=O)OCc1ccccc1	/	-12	/	/	/	/
Cc1cc(C(F)F)n2nc(C(=O)Nc3sc4c(c3C#N)CCC4)nc2n1	-2	-3	0	6	4	-6
Cc1cc(C)n(-c2nc(NC(C)C)nc(NC(C)C)n2)n1	10	-1	-7	-168	36	6
Cc1ccc(-c2nc(N/N=C/c3ccncc3)c3ccccc3n2)cc1	-1	-2	-7	81*	-1	4
CCCCc1nc(Cl)c(C#N)c2c1CCCC2	-1	-5	-4	88*	-3	-15
CCOC(=O)c1[nH]c(C)c(C(=O)OCC)c1C	8	5	2	-3	2	0
CC1=CC(=NOS(=O)(=O)c2ccc(C)cc2)CC(C)(C)C1	/	-4	/	/	/	/
CCCCC(=O)N(Cc1nc2sc(C)c(C)c2c(=O)[nH]1)C1CCCC1	-2	3	1	24	0	-7
O=c1c2c3nc4ccccc4nc3n(-c3ccc4c(c3)OCCO4)c2ncn1C1CCCC1	10	5	-3	/	77*	/
Cc1cc(C(=O)CSc2nc3ccccc3c(=O)n2C)c(C)n1Cc1ccc2c(c1)OCO2	1	-3	-9	79*	4	-5
Cc1cc(C)cc(Nc2cc(=O)n(C3CCCCC3)c(=O)[nH]2)c1	-6	-9	2	87*	0	-11
C/C(=N\Nc1cc(C)nc(-c2ccccc2O)n1)c1ccccc1	4	-3	-5	44	2	-5
CCOC(=O)c1ccc(NC(=O)CCc2nc(-c3ccccc3)no2)cc1	0	-1	-7	79*	-1	-2
NNC(=O)c1ccc(COc2ccc3c(c2)CCC3)cc1	-3	7	-3	19	0	-1
O=S(=O)(NCCSc1ccc(Cl)cc1)c1ccc(F)cc1	0	2	-2	71*	-1	-3
Cc1nnc(SCC(=O)NC2CCCCC2)s1	-1	-3	3	6	3	1
Cc1ccccc1NC1=CC(=O)CC(C)(C)C1	1	-2	-1	-12	1	5
O=C(Nc1nc(-c2ccccc2)cs1)c1cccc([N+](=O)[O-])c1	7	-2	0	-10	3	3
SMILES	UPR XBP1 act	NOD2 RIPK2 PPI	TLR9-MyD88 inh	CHOP inhibitor	CHOP UPR activ	TLR4 MyD88 comp
CCC(=O)Nc1ccc(C(=O)OCc2ccc(Cl)c(Cl)c2)cc1	-4	-5	-6	89*	-2	-19
Cc1nnc(NC(=O)CSc2nc3c(c(=O)n2CCc2ccccc2)SC(C)C3)s1 (stereo not drawn)	8	1	6	93*	-1	7
Cc1ccc(-c2[nH]nc(N)c2N=Nc2ccccc2C)cc1	2	16	14	60	1	1
Cc1ccc(Cn2c(Sc3ncccn3)nc3c2c(=O)[nH]c(=O)n3C)cc1	2	-4	-6	0	0	7
O=c1cc(/C=C/c2ccccc2)oc2ccccc12	5	6	-7	74*	5	-3
O=C(Nc1ccccc1)Nc1ncc([N+](=O)[O-])s1	-5	6	5	86*	1	6
CCCCNC(=O)C(C1CCCCC1)N(CCN(C)C)C(=O)CCCN1C(=O)NC(c2ccc(-c3ccccc3)cc2)C(C(=O)OCc2ccccc2)=C1C (stereo not drawn)	41*	/	-4	/	30	/
Cc1cc(C)nc(Nc2ncc(O)n2-c2ccc(C)c(Cl)c2)n1	1	1	0	80*	2	0
CCCCNC(=O)COC(=O)c1c2c(nc3ccccc13)CCC2	-2	2	3	/	1	/
CC(C)c1ncc(CO)n1Cc1c(Cl)cccc1Cl	/	-9	7	/	/	/
COc1cccc(NCc2cc3c(C(C)(C)C)nn(-c4ccccc4)c3[nH]c2=O)c1	2	-12	9	71*	2	8
COc1ccc(C2=CC3=C(Br)C(=O)C(C)(O)C(=O)C3=CO2)cc1 (stereo not drawn)	-2	8	1	95*	2	/
O=[N+]([O-])c1ccccc1/C=C/C=N/n1c(-c2ccccc2)n[nH]c1=S	1	-13	-8	10	0	-6
O=C(CCC(=O)Nc1ccc(F)cc1)N/N=C/c1cccc(Br)c1	-8	-14	5	/	3	/
N#CCC(=O)N/N=C/c1cn(Cc2ccccc2C#N)c2ccccc12	3	-6	2	-8	2	/
S=C(NCCC(c1ccccc1)c1ccccc1)Nc1ccc(Cl)cc1	-1	-10	1	78*	1	3
Cc1ccccc1-n1ncc2c1CC(C)(C)CC2NC(=O)CCCN1CCCC1=O (stereo not drawn)	-1	2	8	/	1	/
CC(C)(NO)/C(=N\O)c1ccccc1	-1	-13	2	72*	-4	6
CCOC(=O)c1c(-c2cccs2)csc1NC(=O)CN1CCOCC1	2	9	6	72*	-1	1
Cc1ccc(-c2nc3ccccc3o2)cc1NC(=S)NC(=O)c1cccs1	5	-3	-1	82*	2	1
COc1ccc(OCc2cccc(C(=O)NN)c2)cc1	-8	-7	-9	72*	-8	-10
